Measurements from ChEMBL document CHEMBL3098111, “Discovery of 2,5-diarylnicotinamides as selective orexin-2 receptor antagonists (2-SORAs)” (Bioorg Med Chem Lett, 2013).
One block for each compound: values may come before it.

Key:
[1] = Oral bioavailability in rat; type: ADME, organism-based; conditions: in vivo
[2] = Clearance in rat; type: ADME, organism-based; conditions: in vivo
[3] = Half life in rat; type: ADME, organism-based; conditions: in vivo
[4] = Ratio of drug level in brain to plasma in rat at 3 mg/kg, po after 1 hr; type: ADME, organism-based; set-up: dose 3 mg/kg, route oral; conditions: read-out: BPR
[5] = species on record: Homo sapiens; test: Selectivity ratio of Ki for human orexin-1 receptor to Ki for human orexin-2 receptor
How it was run: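 Radioligand binding: a high-affinity radioligand was bound to membranes from human cells overexpressing OX1R or OX2R, and inhibition of that binding was measured and expressed as Ki. The ratio is the OX1R Ki divided by the OX2R Ki.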

[6] = target: T1, Orexin/Hypocretin receptor type 1 (Homo sapiens, UniProt O43613); test: Displacement of [3H]SB-674042 from human orexin-1 receptor after 60 mins by scintillation counting analysis
T1 sequence (O43613 whole entry): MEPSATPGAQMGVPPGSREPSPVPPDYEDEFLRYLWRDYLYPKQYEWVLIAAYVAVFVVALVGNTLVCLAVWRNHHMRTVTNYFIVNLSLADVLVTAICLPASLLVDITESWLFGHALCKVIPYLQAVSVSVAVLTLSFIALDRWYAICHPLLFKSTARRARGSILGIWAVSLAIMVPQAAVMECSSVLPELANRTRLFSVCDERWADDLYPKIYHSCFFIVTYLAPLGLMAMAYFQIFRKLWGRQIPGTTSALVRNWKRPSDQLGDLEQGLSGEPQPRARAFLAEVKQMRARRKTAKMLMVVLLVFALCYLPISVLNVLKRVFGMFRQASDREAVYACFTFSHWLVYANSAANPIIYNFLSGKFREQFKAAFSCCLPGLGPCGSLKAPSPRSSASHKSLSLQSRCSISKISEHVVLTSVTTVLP
How it was run: (§1)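 Radioligand binding on membranes from human cells overexpressing the orexin receptor. Inhibition of high-affinity radioligand binding measured and expressed as Ki.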

[7] = target: T2, Orexin receptor type 2 (Homo sapiens, UniProt O43614); test: Displacement of [3H]SB-674042 from human orexin-2 receptor after 60 mins by scintillation counting analysis; how it was run: as §1
T2 sequence (O43614 whole entry): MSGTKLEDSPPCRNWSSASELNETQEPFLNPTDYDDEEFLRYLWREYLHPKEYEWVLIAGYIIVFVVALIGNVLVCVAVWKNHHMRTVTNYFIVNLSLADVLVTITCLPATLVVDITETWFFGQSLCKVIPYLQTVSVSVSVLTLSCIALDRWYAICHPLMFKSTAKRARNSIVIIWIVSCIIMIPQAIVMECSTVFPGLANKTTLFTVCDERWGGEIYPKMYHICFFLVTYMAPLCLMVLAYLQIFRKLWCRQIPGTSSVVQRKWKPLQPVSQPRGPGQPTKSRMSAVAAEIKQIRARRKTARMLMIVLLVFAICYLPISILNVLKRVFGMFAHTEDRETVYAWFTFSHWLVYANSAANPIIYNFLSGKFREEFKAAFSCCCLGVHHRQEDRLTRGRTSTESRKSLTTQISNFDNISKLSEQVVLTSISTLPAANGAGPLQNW

[8] = Bioavailability in rat at 10 mg/kg; type: ADME, organism-based; conditions: in vivo
[9] = Clearance in rat at 10 mg/kg; type: ADME, organism-based; set-up: dose 10 mg/kg; conditions: in vivo
[10] = target: L-type calcium channel, phenylalkylamine binding site (Rattus norvegicus, UniProt P22002+P27732+Q02485); test: Inhibition of rat L-type calcium channel phenylalkylamine binding site at 10 uM relative to control
[11] = target: L-type calcium channel, dihydropyridine binding site (Rattus norvegicus, UniProt P22002+P27732+Q02485); test: Inhibition of rat L-type calcium channel dihydropyridine binding site at 10 uM relative to control
[12] = target: L-type calcium channel, benzothiazepine binding site (Rattus norvegicus, UniProt P22002+P27732+Q02485); test: Inhibition of rat L-type calcium channel benzothiazepine binding site at 10 uM relative to control
[13] = target: MAO-B (Homo sapiens, UniProt P27338); test: Inhibition of human MAO-B at 10 uM relative to control
MAO-B, sequence (P27338 whole entry): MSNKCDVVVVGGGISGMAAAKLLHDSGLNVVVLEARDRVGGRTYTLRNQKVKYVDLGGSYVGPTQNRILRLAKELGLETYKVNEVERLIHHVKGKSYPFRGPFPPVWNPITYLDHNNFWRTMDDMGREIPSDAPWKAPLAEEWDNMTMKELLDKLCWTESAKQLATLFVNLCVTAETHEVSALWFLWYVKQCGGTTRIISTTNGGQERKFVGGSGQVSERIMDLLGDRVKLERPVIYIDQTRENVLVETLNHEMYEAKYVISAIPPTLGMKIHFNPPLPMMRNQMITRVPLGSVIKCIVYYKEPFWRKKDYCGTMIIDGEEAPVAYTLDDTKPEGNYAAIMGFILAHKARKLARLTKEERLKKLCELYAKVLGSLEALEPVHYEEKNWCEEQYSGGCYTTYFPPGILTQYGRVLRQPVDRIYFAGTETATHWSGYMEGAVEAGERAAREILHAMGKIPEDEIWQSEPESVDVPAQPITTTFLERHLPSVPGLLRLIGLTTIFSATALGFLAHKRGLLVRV

[14] = target: MAO-A (Homo sapiens, UniProt P21397); test: Inhibition of human MAO-A at 10 uM relative to control
MAO-A, sequence (P21397 whole entry): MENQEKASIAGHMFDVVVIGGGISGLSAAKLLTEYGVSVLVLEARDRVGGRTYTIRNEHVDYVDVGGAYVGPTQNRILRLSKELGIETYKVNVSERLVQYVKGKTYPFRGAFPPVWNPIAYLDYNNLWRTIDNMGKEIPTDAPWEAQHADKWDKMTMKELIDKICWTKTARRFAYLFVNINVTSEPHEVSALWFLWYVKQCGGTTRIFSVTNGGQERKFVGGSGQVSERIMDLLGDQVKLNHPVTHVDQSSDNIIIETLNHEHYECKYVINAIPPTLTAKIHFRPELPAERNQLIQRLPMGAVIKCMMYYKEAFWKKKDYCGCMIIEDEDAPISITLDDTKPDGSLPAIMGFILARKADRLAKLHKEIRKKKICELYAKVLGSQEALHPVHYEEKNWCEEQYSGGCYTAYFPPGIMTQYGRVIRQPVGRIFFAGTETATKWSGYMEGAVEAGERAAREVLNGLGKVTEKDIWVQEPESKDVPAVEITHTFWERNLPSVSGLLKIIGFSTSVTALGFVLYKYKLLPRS

[15] = target: T3, hERG (KCNH2) (Homo sapiens, UniProt Q12809); test: Inhibition of human ERG at 10 uM relative to control
T3 sequence (Q12809 whole entry): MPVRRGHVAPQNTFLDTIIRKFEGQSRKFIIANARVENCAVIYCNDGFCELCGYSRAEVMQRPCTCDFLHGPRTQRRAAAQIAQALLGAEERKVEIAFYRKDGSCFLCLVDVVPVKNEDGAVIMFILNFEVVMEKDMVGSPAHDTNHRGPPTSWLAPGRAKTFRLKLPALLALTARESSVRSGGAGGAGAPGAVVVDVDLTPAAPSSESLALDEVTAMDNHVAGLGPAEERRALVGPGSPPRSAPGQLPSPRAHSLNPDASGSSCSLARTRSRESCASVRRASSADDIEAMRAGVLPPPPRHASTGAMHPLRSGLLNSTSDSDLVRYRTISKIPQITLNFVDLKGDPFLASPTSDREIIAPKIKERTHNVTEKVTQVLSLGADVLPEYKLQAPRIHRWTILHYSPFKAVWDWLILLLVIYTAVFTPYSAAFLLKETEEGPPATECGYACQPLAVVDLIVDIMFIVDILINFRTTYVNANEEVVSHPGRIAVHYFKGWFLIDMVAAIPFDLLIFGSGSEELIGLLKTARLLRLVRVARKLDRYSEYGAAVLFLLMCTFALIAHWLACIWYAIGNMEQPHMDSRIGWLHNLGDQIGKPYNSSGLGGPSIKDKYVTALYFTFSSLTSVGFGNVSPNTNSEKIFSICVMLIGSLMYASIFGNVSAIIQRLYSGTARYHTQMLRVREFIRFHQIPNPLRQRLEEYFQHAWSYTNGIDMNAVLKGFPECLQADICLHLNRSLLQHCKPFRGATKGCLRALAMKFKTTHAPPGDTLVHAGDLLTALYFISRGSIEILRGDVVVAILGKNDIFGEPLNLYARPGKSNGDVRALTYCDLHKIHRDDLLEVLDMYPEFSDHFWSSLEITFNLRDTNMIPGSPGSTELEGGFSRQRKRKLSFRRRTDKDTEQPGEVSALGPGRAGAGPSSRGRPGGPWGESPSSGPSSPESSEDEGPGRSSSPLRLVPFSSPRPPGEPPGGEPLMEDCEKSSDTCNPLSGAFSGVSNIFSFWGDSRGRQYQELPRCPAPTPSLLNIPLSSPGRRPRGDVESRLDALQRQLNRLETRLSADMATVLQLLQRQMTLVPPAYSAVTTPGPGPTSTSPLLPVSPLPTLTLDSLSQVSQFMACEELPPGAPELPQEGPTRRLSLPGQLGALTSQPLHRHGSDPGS

[16] = Cmax in rat EEG model at 15 mg/kg, po; type: ADME, organism-based; set-up: dose 15 mg/kg, route oral; conditions: in vivo
[17] = AUC in rat EEG model at 15 mg/kg, po; type: ADME, organism-based; set-up: dose 15 mg/kg, route oral; conditions: in vivo
[18] = system: Nucleic Acid; test: Ratio of drug level in CSF to plasma in rat at 3 mg/kg, po after 1 hr; type: ADME, organism-based; set-up: dose 3 mg/kg, route oral
[19] = target: MDR1 (P-gp, ABCB1) (Homo sapiens, UniProt P08183); test: Activity at human MDR1 expressed in pig LLC-PK cells assessed as efflux ratio of permeability from basolateral to apical side over apical to basolateral side; type: ADME, cell-based; conditions: LLC-PK1
[20] = Fraction unbound in rat plasma by equilibrium dialysis method; type: ADME, cell-free
[21] = Lipophilicity, log P of the compound; type: physicochemical; conditions: octanol/water
[22] = Fraction unbound in human plasma by equilibrium dialysis method; type: ADME, cell-free
[23] = target: T1, Orexin/Hypocretin receptor type 1; test: Antagonist activity at human orexin-1 receptor assessed as inhibition of orexin-A-induced intracellular calcium mobilization after 30 mins by cell-based FLIPR assay; type: functional
How it was run: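 Cell-based FLIPR functional assay in orexin receptor-expressing cells, with Ca2+ flux as the read-out of orexin-driven receptor activation.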

[24] = target: T2, Orexin receptor type 2; test: Antagonist activity at human orexin-2 receptor assessed as inhibition of orexin-A-induced intracellular calcium mobilization after 30 mins by cell-based FLIPR assay; type: functional
[25] = target: 5-hydroxytryptamine receptor 2B (Homo sapiens, UniProt P41595); test: Inhibition of human 5-HT2B receptor
5-hydroxytryptamine receptor 2B, sequence (P41595 whole entry): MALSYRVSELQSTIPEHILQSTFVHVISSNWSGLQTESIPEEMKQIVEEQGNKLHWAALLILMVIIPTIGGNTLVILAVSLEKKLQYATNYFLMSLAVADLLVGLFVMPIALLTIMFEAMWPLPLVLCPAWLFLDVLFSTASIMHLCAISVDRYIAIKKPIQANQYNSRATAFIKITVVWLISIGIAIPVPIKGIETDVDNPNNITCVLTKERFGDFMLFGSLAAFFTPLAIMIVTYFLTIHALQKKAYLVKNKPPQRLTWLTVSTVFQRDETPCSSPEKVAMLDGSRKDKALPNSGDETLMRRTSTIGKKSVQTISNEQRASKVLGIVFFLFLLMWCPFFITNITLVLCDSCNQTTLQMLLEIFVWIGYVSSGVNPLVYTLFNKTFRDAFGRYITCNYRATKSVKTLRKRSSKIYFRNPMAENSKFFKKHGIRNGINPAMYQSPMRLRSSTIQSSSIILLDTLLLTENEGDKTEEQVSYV

[26] = target: Voltage-gated inwardly rectifying potassium channel KCNH2 (Homo sapiens, UniProt Q12809); test: Inhibition of human ERG
[27] = target: 5-hydroxytryptamine receptor 1A (Homo sapiens, UniProt P08908); test: Inhibition of human 5-HT1A receptor
5-hydroxytryptamine receptor 1A, sequence (P08908 whole entry): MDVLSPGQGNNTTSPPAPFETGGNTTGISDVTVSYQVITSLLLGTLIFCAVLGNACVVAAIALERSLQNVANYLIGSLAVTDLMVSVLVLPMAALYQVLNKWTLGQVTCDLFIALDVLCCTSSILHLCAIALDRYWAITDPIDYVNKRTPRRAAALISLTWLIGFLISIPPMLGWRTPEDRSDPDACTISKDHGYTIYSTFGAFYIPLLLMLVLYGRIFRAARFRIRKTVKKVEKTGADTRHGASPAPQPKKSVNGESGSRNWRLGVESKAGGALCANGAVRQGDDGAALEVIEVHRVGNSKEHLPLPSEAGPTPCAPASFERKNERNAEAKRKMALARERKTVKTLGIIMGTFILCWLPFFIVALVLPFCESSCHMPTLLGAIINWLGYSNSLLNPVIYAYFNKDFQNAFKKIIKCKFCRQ

[28] = target: 5-hydroxytryptamine receptor 1B (Rattus norvegicus, UniProt P28564); test: Inhibition of rat 5-HT1B receptor
5-hydroxytryptamine receptor 1B, sequence (P28564 whole entry): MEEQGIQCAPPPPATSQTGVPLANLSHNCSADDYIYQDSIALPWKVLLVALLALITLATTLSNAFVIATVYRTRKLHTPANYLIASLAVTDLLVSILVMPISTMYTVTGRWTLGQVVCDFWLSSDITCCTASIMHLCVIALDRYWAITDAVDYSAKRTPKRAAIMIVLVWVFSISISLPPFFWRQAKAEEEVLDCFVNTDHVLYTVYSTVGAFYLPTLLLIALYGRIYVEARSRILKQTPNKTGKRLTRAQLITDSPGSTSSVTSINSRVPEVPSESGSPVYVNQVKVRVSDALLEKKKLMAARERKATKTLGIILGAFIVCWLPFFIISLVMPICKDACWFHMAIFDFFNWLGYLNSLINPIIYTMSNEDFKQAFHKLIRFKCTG

[29] = Inhibition of rabbit monoamine transporter; set-up: species or system Oryctolagus cuniculus
[30] = target: Mu-type opioid receptor (Homo sapiens, UniProt P35372); test: Inhibition of human mu opioid receptor
Mu-type opioid receptor, sequence (P35372 whole entry): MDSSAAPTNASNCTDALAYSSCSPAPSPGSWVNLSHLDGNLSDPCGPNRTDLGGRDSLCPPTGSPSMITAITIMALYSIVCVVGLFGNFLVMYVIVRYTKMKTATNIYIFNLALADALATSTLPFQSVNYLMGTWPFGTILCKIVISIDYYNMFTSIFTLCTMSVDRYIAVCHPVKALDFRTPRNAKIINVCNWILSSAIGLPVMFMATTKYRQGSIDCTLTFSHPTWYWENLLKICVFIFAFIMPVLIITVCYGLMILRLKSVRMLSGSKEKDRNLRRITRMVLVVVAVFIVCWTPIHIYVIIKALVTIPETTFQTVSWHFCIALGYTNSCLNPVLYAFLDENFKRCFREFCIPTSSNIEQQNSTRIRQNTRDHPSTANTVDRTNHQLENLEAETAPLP

[31] = target: D(3) dopamine receptor (Homo sapiens, UniProt P35462); test: Inhibition of human dopamine D3 receptor
D(3) dopamine receptor, sequence (P35462 whole entry): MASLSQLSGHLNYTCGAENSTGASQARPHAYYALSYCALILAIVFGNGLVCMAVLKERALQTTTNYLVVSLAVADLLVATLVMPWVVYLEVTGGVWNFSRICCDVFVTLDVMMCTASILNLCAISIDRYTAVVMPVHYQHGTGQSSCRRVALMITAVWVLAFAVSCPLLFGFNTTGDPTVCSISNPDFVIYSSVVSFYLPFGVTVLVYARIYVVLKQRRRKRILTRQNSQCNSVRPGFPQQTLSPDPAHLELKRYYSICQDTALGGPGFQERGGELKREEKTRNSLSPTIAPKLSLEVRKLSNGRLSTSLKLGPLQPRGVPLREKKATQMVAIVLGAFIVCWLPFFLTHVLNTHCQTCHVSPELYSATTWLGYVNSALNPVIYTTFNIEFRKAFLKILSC

[32] = Inhibition of guinea pig adenosine transporter; set-up: species or system Cavia porcellus
[33] = target: T3, hERG (KCNH2); test: Inhibition of human ERG at 10 nM relative to control
[34] = target: T3, hERG (KCNH2); test: Inhibition of human ERG at 0.1 uM relative to control
[35] = target: T3, hERG (KCNH2); test: Inhibition of human ERG at 1 uM relative to control

Compound: COc1ccc(CNC(=O)c2cc(-c3cc(Cl)cc(Cl)c3)cnc2-c2cccnc2)cc1OC.Cl
bioavailability [1]: 55%
clearance [2]: 39 mL/min/kg
half-life [3]: 54 min
Kp at 1 h [4]: 0.19

Compound: COc1ccc(CNC(=O)c2cc(-c3cc(C)cc(C)c3)cnc2-c2cccnc2)cc1
Ratio Ki [5]: 135
Ki [6]: 2980 nM
Ki [7]: 22 nM

Compound: Cc1cc(C)cc(-c2cnc(-c3cccnc3)c(C(=O)NCc3ccc(C(F)(F)F)c(F)c3)c2)c1
Ratio Ki [5]: 58
Ki [6]: 236 nM
Ki [7]: 4.1 nM

Compound: COc1ccc(CNC(=O)c2cc(-c3cccc(Cl)c3)cnc2-c2cccnc2)cc1OC
Ratio Ki [5]: 574
Ki [6]: 747 nM
Ki [7]: 1.3 nM

Compound: COc1ccc(CNC(=O)c2cc(-c3cc(F)cc(F)c3)cnc2-c2cccnc2)cc1OC
Ratio Ki [5]: 620
Ki [6]: 5150 nM
Ki [7]: 8.3 nM

Compound: Cc1cc(C)cc(-c2cnc(-c3cccnc3)c(C(=O)NCc3ccc4c(c3)OCO4)c2)c1
Ratio Ki [5]: 208
Ki [6]: 3550 nM
Ki [7]: 17 nM

Compound: Cc1cc(C)cc(-c2cnc(-c3cccnc3)c(C(=O)NCc3ccc4c(c3)CCN4C)c2)c1
Ratio Ki [5]: 91
Ki [6]: 273 nM
Ki [7]: 3 nM

Compound: COc1cccc(CNC(=O)c2cc(-c3cc(C)cc(C)c3)cnc2-c2cccnc2)c1
Ratio Ki [5]: 83
Ki [6]: 3350 nM
Ki [7]: 40.5 nM

Compound: Cc1cc(C)cc(-c2cnc(-c3cccnc3)c(C(=O)N(C)Cc3ccc4nccnc4c3)c2)c1
Ratio Ki [5]: 92
Ki [6]: 7250 nM
Ki [7]: 78.5 nM

More lines, in order of falling Ki [6], values ahead:

Ratio Ki [5]: 537
Ki [6]: 65000 nM
Ki [7]: 121 nM
Compound: COc1ccc(CNC(=O)c2cc(-c3cc(C(F)(F)F)cc(C(F)(F)F)c3)cnc2-c2cccnc2)cc1OC

Ratio Ki [5]: 3.3
Ki [6]: 1900 nM
Ki [7]: 580 nM
Compound: Cc1cc(C)cc(-c2cnc(-c3cccnc3)c(C(=O)N(C)Cc3ccc4c(c3)OCO4)c2)c1

Ratio Ki [5]: 61
Ki [6]: 1100 nM
Ki [7]: 18 nM
Compound: Cc1cc(C)cc(-c2cnc(-c3cccnc3)c(C(=O)NCc3ccc(F)c(C)c3)c2)c1

Ratio Ki [5]: 1810
Ki [6]: 1090 nM
Ki [7]: 0.6 nM
Compound: COc1ccc(CNC(=O)c2cc(-c3cc(F)cc(Cl)c3)cnc2-c2cccnc2)cc1OC

Ratio Ki [5]: 1340
Ki [6]: 1070 nM
Ki [7]: 0.8 nM
Compound: COc1ccc(CNC(=O)c2cc(-c3cc(C)cc(F)c3)cnc2-c2cccnc2)cc1OC

Ratio Ki [5]: 174
Ki [6]: 833 nM
Ki [7]: 4.8 nM
Compound: Cc1cc(C)cc(-c2cnc(-c3cccnc3)c(C(=O)NCc3ccc(N(C)C)cc3)c2)c1

bioavailability [8]: 12%
clearance [9]: 66 mL/min/kg
Ratio Ki [5]: 660
Ki [6]: 462 nM
Ki [7]: 0.7 nM
Compound: COc1ccc(CNC(=O)c2cc(-c3cc(C)cc(C)c3)cnc2-c2cccnc2)cc1OC

inhibition at 10 µM [10]: 4%
inhibition at 10 µM [11]: 24%
inhibition at 10 µM [12]: 1%
inhibition at 10 µM [13]: 31%
inhibition at 10 µM [14]: 41%
Cmax [16]: 2300 nM
AUC [17]: 9 µM·h
Ratio [18]: 0.2%
efflux ratio [19]: 6.4
fraction unbound [20]: 0.047
logP [21]: 3.6
fraction unbound [22]: 0.032
IC50 [23]: 292 nM
IC50 [24]: 12 nM
Ki [6]: 94.5 nM
Ki [7]: 0.07 nM
IC50 [25]: 1040 nM
Ki [25]: 662 nM
IC50 [27]: 2300 nM
Ki [27]: 1310 nM
IC50 [28]: 2400 nM
Ki [28]: 2280 nM
IC50 [29]: 8210 nM
Ki [29]: 6820 nM
IC50 [30]: 5020 nM
Ki [30]: 2040 nM
IC50 [31]: 9540 nM
Ki [31]: 3240 nM
IC50 [32]: 2530 nM
Ki [32]: 866 nM
Compound: COc1ccc(CNC(=O)c2cc(-c3cc(Cl)cc(Cl)c3)cnc2-c2cccnc2)cc1OC
inhibition at 10 µM [15]: 58%
IC50 [26]: 6950 nM
inhibition at 0.01 µM [33]: 3%
inhibition at 0.1 µM [34]: 12%
inhibition at 1 µM [35]: 17%
